The results in this text go back to ChEMBL document CHEMBL5055684, “Into Deep Water: Optimizing BCL6 Inhibitors by Growing into a Solvated Pocket” (J Med Chem, 2021).

Tested on in the first data set: not listed separately
The data set is described as follows: Plasma concentration in BALB/c mouse assessed as unbound fraction at 1 mg/kg, iv or 5 mg/kg, po. It is filed as ADME, organism-based.
Settings: not given
The essentials:
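Unbound fraction measured by equilibrium dialysis in mouse plasma.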
`Cn1c(=O)cc(NC(C)(C)c2ncc(C3CC3)cn2)c2cc(Nc3ccnc(Cl)c3C#N)ccc21`: the fraction unbound came to 0.013.

A further data set has as its target B-cell lymphoma 6 protein (Homo sapiens, UniProt P41182). The data set is described as follows: Inhibition of BCOR peptide binding to human BCL6 expressed in Escherichia coli measured after 270 mins by BCOR ULight TR-FRET assay.
Settings: not given
The procedure, abridged: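 Biochemical TR-FRET assay with the BTB domain of BCL6 (not full-length protein) and a short corepressor-derived peptide, measuring inhibition of their binding. The result is reported as an IC50.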
Consider `CNC(=O)COc1cc2cc(Nc3nc(N4CCC(C(=O)N(C)C)CC4)ncc3Cl)cc(OC)c2n(C)c1=O`, for which the IC50 is below 0.03 µM.

Tested on in a further data set: not listed separately
The data set is described as follows: Permeability of the compound by PAMPA. It is filed as ADME. Particulars: read-out: permeability (converted).
`Cn1c(=O)cc(NC(C)(C)c2ncccn2)c2cc(Nc3ccnc(Cl)c3C#N)ccc21`: the Papp was 18 nm/s.

`Cn1c(=O)cc(NC(C)(C)c2ncc(C3CC3)cn2)c2cc(Nc3ccnc(Cl)c3C#N)ccc21`: the Papp is 350 nm/s.

As to `Cc1nnc(C(C)Nc2cc(=O)n(C)c3ccc(Nc4ccnc(Cl)c4C#N)cc23)o1` (centres undefined), the Papp was below 2 nm/s.

Regarding `CC(Nc1cc(=O)n(C)c2ccc(Nc3ccnc(Cl)c3C#N)cc12)c1ncc(C2CC2)cn1` (centres undefined), the Papp is 140 nm/s.

Regarding `CC(Nc1cc(=O)n(CC2CCC2)c2ccc(Nc3ccnc(Cl)c3C#N)cc12)c1ncccn1` (centres undefined), the Papp is 210 nm/s.

Consider `CC(Nc1cc(=O)n(CC2CC2)c2ccc(Nc3ccnc(Cl)c3C#N)cc12)c1ncccn1` (centres undefined), for which the Papp is 85 nm/s.

In the case of `CC(Nc1cc(=O)n(C)c2ccc(Nc3ccnc(Cl)c3C#N)cc12)c1ncn(C)n1` (centres undefined), the Papp was 18 nm/s.

In the case of `Cc1cnc(C(C)Nc2cc(=O)n(C)c3ccc(Nc4ccnc(Cl)c4C#N)cc23)nc1` (centres undefined), the Papp was 56 nm/s.

In the case of `CC(Nc1cc(=O)n(C)c2ccc(Nc3ccnc(Cl)c3C#N)cc12)c1ncco1` (centres undefined), the Papp is 10 nm/s.

In the case of `C[C@@H](Nc1cc(=O)n(C)c2ccc(Nc3ccnc(Cl)c3C#N)cc12)c1ncccn1`, the Papp is 8 nm/s.

As to `CNC(=O)C(C)Nc1cc(=O)n(C)c2ccc(Nc3ccnc(Cl)c3C#N)cc12` (centres undefined), the Papp is below 2 nm/s.

For another data set, the system named is Mus musculus. The data set is described as follows: Toxicity in BALB/c mouse at 1 mg/kg, iv or 5 mg/kg, po. It is filed as organism-based. Particulars: in vivo.
With `Cn1c(=O)cc(NC(C)(C)c2ncc(C3CC3)cn2)c2cc(Nc3ccnc(Cl)c3C#N)ccc21`, the Activity entry is “Non-Toxic”.
